These results are taken from ChEMBL document CHEMBL1123626, “Novel irreversible ligands specific for "peripheral" type benzodiazepine receptors: (+/-)-, (+)-, and (-)-1-(2-chlorophenyl)-N-(1-methylpropyl)-N- (2-isothiocyanatoethyl)-3-isoquinolinecarboxamide and 1-(2-isothiocyanatoethyl)-7-chloro-1,3-dihydro-5-(4-chlorophenyl )-2H-1,4-benzodiazepin-2-one” (J Med Chem, 1987).

The nature of assay [1]: Inhibition of [3H]-PK 11195 binding to Peripheral Benzodiazepine Receptor of rat brain tissue (263 mg protein).
A short description of assay [2]: Inhibition of [3H]-Ro- 5-4864 binding to Peripheral Benzodiazepine Receptor of rat brain (255 mg protein).
Assay [3] is described as follows: Inhibition of [3H]-Ro- 5-4864 binding to Peripheral Benzodiazepine Receptor of rat kidney (62 mg protein).
Assay [4] can be described thus: Inhibition of [3H]-PK 11195 binding to Peripheral Benzodiazepine Receptor of rat kidney tissue (50 mg protein).
The nature of assay [5]: Inhibition of [3H]-Ro- 5-4864 binding to Peripheral Benzodiazepine Receptor of rat kidney (110 mg protein). In short, it runs like this: (§1)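 Kidneys from male Sprague-Dawley rats (150-200 g), decapitated, were decapsulated, minced, and homogenized in ice-cold 50 mM potassium phosphate (pH 7.0). The homogenate was spun at 23000 g for 20 min at 4 °C and the pellet resuspended. Tritiated radioligand was used at 1 nM against six inhibitor concentrations in triplicate. IC50 and pseudo Hill coefficient are given as means of two experiments.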

Assay [6] in a line: Inhibition of [3H]-PK 11195 binding to Peripheral Benzodiazepine Receptor of rat kidney tissue (22 mg protein). In short, it runs like this: as §1
Assay [7] is described as follows: Inhibition of [3H]-PK 11195 binding to Peripheral Benzodiazepine Receptor of rat brain tissue (110 mg protein). In short, it runs like this:
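Brain membrane binding used 1 nM tritiated radioligand, with six inhibitor concentrations each run in triplicate. Protein per assay was as specified. IC50 in nmol/L and pseudo Hill coefficient are reported as means of two independent experiments.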

Assay [8] is described as follows: Inhibition of [3H]-Ro- 5-4864 binding to Peripheral Benzodiazepine Receptor of rat kidney (22 mg protein). In short, it runs like this:
as §1

Assay [9] is described as follows: Inhibition of [3H]-PK 11195 binding to Peripheral Benzodiazepine Receptor of rat kidney tissue (110 mg protein). In short, it runs like this: as §1

Take `O=C1CN=C(c2ccc(Cl)cc2)c2cc(Cl)ccc2N1CCN=C=S`: the IC50 is 2.1 nM l-1 in assay [1], 2.1 nM l-1 in assay [2], 1.2 nM l-1 in [3] and 1.2 nM l-1 in [4].
As for `CCC(C)N(CCN=C=S)C(=O)c1cc2ccccc2c(-c2ccccc2Cl)n1` (racemic), the IC50 in assay [1] was 15 nM l-1; in [2], 3 nM l-1; in assay [3] it was 2 nM l-1; in assay [4] it was 2.9 nM l-1.
Regarding `CCC(C)N(CCN=C=S)C(=O)c1cc2ccccc2c(-c2ccccc2Cl)n1` (single isomer, unassigned; (-)), the IC50 in assay [5] came to 6.3 nM l-1; in assay [6], 3.9 nM l-1; in assay [7], 10 nM l-1; in [8] it was 2.9 nM l-1.
Turning to `CCC(C)N(CCN=C=S)C(=O)c1cc2ccccc2c(-c2ccccc2Cl)n1` (stereo in doubt; 11b), the IC50 in assay [9] worked out at 3.5 nM l-1; in assay [5], 2.9 nM l-1; in assay [6], 1.6 nM l-1; in assay [8] it was 1.2 nM l-1.
